S1P1 ag-PAM: S1P1 agonists and agonism potentiators, primary screen, cell-based, primary and confirmation screens, CRE-bla reporter. actives 0.57% (n = 56,000). Sphingosine 1-phosphate receptor 1 (Homo sapiens), P21453. activation, % at 9.5 µM. S1P1 CRE-bla cells, forskolin, beta-lactamase FRET, potentiator mode; S1P1 agonist co-added at EC20, 2 nM; 100% = saturating reference agonist, 0% = basal;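 active means activation above a cutoff set at the mean activation of all tested compounds plus 3 SD, cut at about 54% in these data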;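 further: forskolin at 4 µM as EC80 and the EC20 agonist is SEW2871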
Target sequence (P21453 whole entry, looked up): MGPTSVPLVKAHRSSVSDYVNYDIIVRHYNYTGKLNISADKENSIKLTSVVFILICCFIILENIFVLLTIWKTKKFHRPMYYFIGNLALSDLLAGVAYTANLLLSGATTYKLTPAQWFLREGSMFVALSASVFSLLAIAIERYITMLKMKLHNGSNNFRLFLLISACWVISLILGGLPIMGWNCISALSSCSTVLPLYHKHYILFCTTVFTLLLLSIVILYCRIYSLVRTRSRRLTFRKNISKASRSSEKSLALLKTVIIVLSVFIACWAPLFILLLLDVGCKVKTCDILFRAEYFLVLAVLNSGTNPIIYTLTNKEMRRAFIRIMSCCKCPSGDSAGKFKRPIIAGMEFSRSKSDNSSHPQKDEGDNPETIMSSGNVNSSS
M1 ag: M1 muscarinic receptor agonists, primary screen, CHO-M1 cells, Fluo-4 calcium, agonist mode. Muscarinic acetylcholine receptor M1. Fluo-4 calcium fluorescence; stronger effect = higher value. B-score at 10 µM. actives 3% (n = 64,000). AID 626, 2007;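 active means fluorescence rise, raw or as B-score row- and column-corrected plate score, outside the 99.7% band of its plate's samples, either direction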
M1 antagonist: antagonists of rat M1 muscarinic receptor. Muscarinic acetylcholine receptor M1 (Rattus norvegicus), P08482. CHO-M1 cells, Fluo-4 calcium, ACh EC80 antagonist mode; stronger effect = lower value. B-score at 10 µM. actives 3.4% (n = 64,000);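 active means calcium fluorescence response, raw or row-and-column corrected B-score, differing from the plate sample mean either way at a set confidence level, mostly lower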
S1P3 ag: human S1P3 receptor agonists, primary screen, cell-based, primary and confirmation, NFAT-BLA reporter. actives 0.1% (n = 60,000). AID 373, 2006. activation, % at 4.5 µM. S1P3 NFAT-BLA reporter cells, agonism, FRET ratio; relative to 1 µM S1P, basal subtracted. Sphingosine 1-phosphate receptor 3 (Homo sapiens), Q99500;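 active means activation above the screen-wide mean plus 3 SD, cut at about 4.5% in these data, passing the limit was not always enough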
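Material: Human S1P3 NFAT-BLA reporter CHO cells | Incubation: Overnight plating, 4 h compound 37 °C, 2 h substrate RT | Signal: FRET β-lactamase substrate fluorescence, excitation 405 nm, 460/535 nm emission ratio, background-subtracted | Compound: 4.5 µM final, single dose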
D1 allo mod: D1 CRE-luciferase signal change, two-sided – cell-based, HEK293 D1, dopamine EC30, D1 allosteric modulator project, primary screen. dopamine EC30 potentiation; actives deviate in either direction. B-score at 10 µM. actives 5.9% (n = 58,000). AID 641, 2007;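 active means luminescence count or its row- and column-corrected plate score outside the 99.7% band of the plate's sample wells, on either side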
M1 antag confirm: rat M1 muscarinic receptor antagonists, confirmation, CHO cells, Fluo-4 calcium, duplicate; shares compounds with M1 antagonist; ACh EC80 antagonism; stronger effect = lower value; calcium response (max-min fluorescence) at 10 µM; actives 43% (n = 1,700); AID 677, 2007;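 active means calcium response below the same-plate mean of wells given acetylcholine alone at its 80%-effect dose, minus 3 SD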
mGluR4 antag: human mGluR4 response to M1 antagonist hits, M1 allosteric modulator project, cell-based, antagonist mode, secondary assay 1; AID 678, 2007; shares compounds with M1 antagonist; CHO-mGluR4 calcium flux, Fluo-4 fluorescence, glutamate EC80; stronger effect = lower value; fluorescence response (max-min) at 10 µM; actives 0.9% (n = 1,700);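 active means fluorescence response below the plate's average for near-maximal glutamate wells, less 3 SD of those wells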;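 further: raw unnormalized fluorescence span taken in the window right after glutamate addition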
Numbers stand for hits; . = inactive; / = no result given. This is a sample that favours compounds with a hit; in the whole collection about 11% have one here.

SMILES	S1P1 ag-PAM	M1 ag	M1 antagonist	S1P3 ag	D1 allo mod	M1 antag confirm	mGluR4 antag
COc1ccc(N2CCN(C(=O)c3ccc(CNc4c(N5CCOCC5)c(=O)c4=O)cc3)CC2)cc1	.	.	.	.	.	/	/
CN(C)C(=O)CSc1nnc(-c2cc(-c3cccs3)nc3ccccc23)o1	.	.	-3.7	.	.	.	.
COc1ccc(NC(=O)c2ccc(CN3CCN(c4ccccc4)CC3)cc2)cc1OC	.	.	-2.7	.	.	.	.
CCOc1ccc(NC(=O)Nc2ccc3c(c2)N(C)C(=O)CS3)cc1	.	.	.	.	.	/	/
Cc1noc(C)c1CSc1nc2ccccc2n1CCc1ccccc1	.	.	-3.8	.	.	.	.
O=C(c1cccs1)c1cn(CC(=O)N2CCc3ccccc3C2)c2ccccc12	.	.	-7.2	.	.	.	.
CCOc1ccc(NC(=O)c2nnn(CC(=O)Nc3ccccc3OCC)c2N)cc1	.	.	.	.	.	/	/
COc1ccccc1-c1c(C)nn2c(N3CCCCCC3)cc(C)nc12	.	.	-2.5	.	.	.	.
O=C(CN1CCC(n2nnc3cc(F)ccc32)CC1)NC1CCCCC1	.	.	-3.7	.	.	.	.
O=C(Cc1ccccc1)Nc1cccc(-c2nc3ncccc3o2)c1	.	.	.	.	.	/	/
Cc1cc(C)c2cc(CN(CC3CCCO3)C(=O)NC3CCCCC3)c(=O)[nH]c2c1 (centres undefined)	.	.	-3.4	.	.	.	.
Cc1ccc2[nH]c(=O)c(-c3nc4cc(C)ccn4c3NCc3ccco3)cc2c1	.	.	-3.3	.	.	.	.
Cc1ccc(C(=O)OCc2nnc(-c3ccccc3)o2)o1	.	.	.	.	.	/	/
Cc1cc(C)cc(-n2nnc(C(=O)NCc3ccccc3Cl)c2N)c1	.	.	.	.	.	/	/
Cc1cc(C)n(CC(=O)n2c3ccccc3c3ccccc32)n1	.	/	/	.	.	/	/
Cc1ccc2cc(CCNC(=O)CC(C)C)c(=O)[nH]c2c1	.	.	.	.	/	/	/
CC(=O)Nc1ccc(OCC(O)CN2CCN(c3cc(Cl)ccc3C)CC2)cc1 (centres undefined)	.	.	.	.	.	/	/
COCCCn1c(=S)[nH]c2ccc(N3CCOCC3)cc2c1=O	/	.	-11	/	.	.	.
COC(=O)c1ccccc1NC(=O)CN1CCC(n2nnc3cc(F)ccc32)CC1	.	.	-4.6	.	/	.	.
Cc1cc(C)n2nc(SCC(=O)NCc3ccco3)nc2n1	/	.	.	/	.	/	/
Cc1cc(C)cc(N2C(=O)C3C4C=CC(C4)C3C2=O)c1 (centres undefined)	.	.	.	.	/	/	/
Cc1nc(NC2=NCN(CCCN3CCOCC3)CN2)nc2c(C)cccc12	.	.	-7.4	.	.	48	.
OC(CCN1CCCCC1)(c1ccccc1)c1ccccc1	.	.	-12	.	.	23	.
CCOC(=O)c1cnc(SCc2nc(N)nc(Nc3ccc(F)cc3)n2)nc1N	.	.	.	.	.	/	/
CCCCOc1ccc(S(=O)(=O)n2c(C)nc3ccccc32)cc1	.	.	-3.5	.	.	.	.
SMILES	S1P1 ag-PAM	M1 ag	M1 antagonist	S1P3 ag	D1 allo mod	M1 antag confirm	mGluR4 antag
CN(C(=O)c1cc2n(n1)C(C(F)(F)F)CC(c1ccco1)N2)c1ccc(OC(F)(F)F)cc1 (centres undefined)	.	.	.	.	.	/	/
O=S(=O)(Nc1cccnc1)c1ccc(Cl)c(C(F)(F)F)c1	.	.	.	.	.	/	/
COC(=O)c1oc2c(c1C)C1(CCC2)SCCS1	.	.	-6.8	.	.	259	.
Cc1ccc(S(=O)(=O)NC(CC(=O)NCc2ccco2)c2ccco2)cc1 (centres undefined)	.	.	-4.7	.	.	.	.
CC(C)Sc1nc(SCC(=O)NCc2ccco2)c2c3c(sc2n1)COC(C)(C)C3	/	.	-1.9	/	/	.	.
c1ccc(CN2CCN(CCN3CCn4c3nc3ccccc34)CC2)cc1	.	.	-2.1	.	.	566	.
C=CCC(CC=C)(C(=O)O)c1ccccc1	.	.	.	.	.	/	/
Cn1c(=O)[nH]c(=O)c2c1nc(CN1CCN(Cc3ccccc3)CC1)n2CC(N)=O	.	.	.	.	.	/	/
CC(C)(C)n1nnnc1C(c1ccccc1)N1CCc2ccccc2C1 (centres undefined)	.	.	-12	.	.	368	.
OC(CN1CCCCC1)CN(c1ccccc1)c1ccccc1 (centres undefined)	.	.	-22	.	.	78	.
CCc1ccc(OCC(=O)Nc2ncc3c(n2)CC(C)(C)CC3=O)cc1	.	.	.	.	.	/	/
Nc1nc(-c2ccc(Br)s2)c(Br)s1	.	.	.	.	.	/	/
Cc1cc2nc(NC3=NCN(CCCN4CCOCC4)CN3)nc(C)c2cc1C	.	.	-14	.	.	22	.
O=c1[nH]c(=O)n(CCO)c2nnn(Cc3ccccc3)c12	.	.	-3.3	.	/	.	.
COc1ccc(OCCN2CCN(C3CC(=O)N(CCC(C)C)C3=O)CC2)cc1 (centres undefined)	/	.	.	/	.	/	/
O=C(Nc1ccc(Cl)cc1)N1CCN(c2ccc3nnc(-c4ccc(F)cc4)n3n2)CC1	.	.	-4.4	.	.	386	.
Cc1cc(N2CCN(C(c3ccccc3)c3ccccc3)CC2)n2ncnc2n1	.	.	.	.	.	/	/
N#Cc1nn(-c2ccccc2)nc1N1CCCCC1	.	.	.	.	.	/	/
COc1ccccc1-n1cc(C(=O)NCC(=O)N2CCN(c3ccccc3)CC2)c2ccccc2c1=O	.	.	.	.	.	/	/
CCOc1ccc(-n2cc(C(=O)N3CCC(C)CC3)c3cc(OC)c(OC)cc3c2=O)cc1	.	.	.	.	.	/	/
COc1cccc(C(c2sc3nc(C)nn3c2O)N2CCc3ccccc3C2)c1 (centres undefined)	.	.	.	.	.	/	/
CCc1c(O)nc(SCC(=O)Nc2ccccc2OC)[nH]c1=O	.	.	-1	.	.	.	.
CCC(C(=O)N1CCc2cc(OC)c(OC)cc2C1)c1ccccc1 (centres undefined)	.	.	.	.	.	/	/
CCOC(=O)c1ccc2c(c1)nc(C1CCN(S(=O)(=O)c3cccs3)CC1)n2CC	.	.	-2.9	.	.	474	.
COC(=O)CC1Oc2ccccc2N(Cc2ccccc2)C1=O (centres undefined)	.	.	-2.4	.	.	.	.
CCOC(=O)c1c(C#N)c(SCC(=O)Nc2ccc(OC)cc2)nc2c1CN(CC)CC2	/	.	.	.	.	/	/

High-throughput results deposited in PubChem BioAssay by several laboratories.
